Laboratory results from ChEMBL document CHEMBL4138300 (ACS Med Chem Lett, 2018).
The source made the active and inactive calls. The rule behind the calls is not given here.

How the values were obtained:
Pfeiffer [1] = assay: Cytotoxicity against human Pfeiffer cells assessed as decrease in cell viability after 5 days by CellTiter-Glo reagent based luminescence assay; format: functional; settings: 120 h
EZH2 (Homo sapiens) = assay: Inhibition of human N-terminal His-tagged EZH2/flag-tagged EED/SUZ12/AEBP2/RBAP48 A677G mutant (2 to end residues) expressed in baculovirus infected Sf9 insect cells using histone H3 (1 to 50 residues)-GGK as substrate after 2 hrs in presence of SAM by fluorescence assay
[2] = Stability of the compound in rat liver microsomes; format: ADME, microsome
[3] = Stability of the compound in human liver microsomes; format: ADME, microsome
Pfeiffer [4] = assay: Antitumor activity against human Pfeiffer cells xenografted in athymic nude mouse assessed as tumor growth inhibition at 100 mg/kg, po qd administered for 20 days measured twice per week; format: functional
Outline: (§1)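 Pfeiffer xenografts were grown to about 150-200 mm³ before dosing. The compound was given orally once daily for 20 days at the dose in each line (10, 30 or 100 mg/kg), with a reference EZH2 inhibitor dosed at 100 mg/kg. Tumor growth inhibition was expressed as percent reduction in tumor size.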

Mus musculus [5] = assay: Toxicity in athymic nude mouse xenografted with human Pfeiffer cells assessed as body weight loss at 10 to 100 mg/kg, po qd administered for 20 days measured twice per week; format: organism-based; settings: in vivo, 480 h
[6] = Apparent clearance during terminal phase in ICR mouse at 10 mg/kg administered via oral gavage; format: ADME, organism-based; settings: in vivo, read-out: CLz/F
Outline: (§2)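 Single oral dose given as a CMC-Na suspension: rats 5 mg/kg, mice 10 mg/kg. Oral bioavailability was set against the matching iv arm (rats 0.5 mg/kg, mice 1.0 mg/kg).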

[7] = Mean residence time (0 to infinity) in ICR mouse at 10 mg/kg administered via oral gavage; format: ADME, organism-based; settings: in vivo; outline: as §2
[8] = Oral bioavailability in Sprague-Dawley rat at 5 mg/kg administered via gavage; format: ADME, organism-based; settings: in vivo; outline: as §2
[9] = Protein binding in mouse plasma; format: ADME, cell-free; settings: read-out: PPB (converted)
Pfeiffer [10] = assay: Antitumor activity against human Pfeiffer cells xenografted in athymic nude mouse assessed as tumor growth inhibition at 10 mg/kg, po qd administered for 20 days measured twice per week; format: functional; settings: 480 h, read-out: TGI; outline: as §1
[11] = Protein binding in rat plasma; format: ADME, cell-free; settings: read-out: PPB (converted)
[12] = biological target: T1, Histone-lysine N-methyltransferase EZH2 (Homo sapiens, UniProt Q15910); assay: Inhibition of EZH2 in human Pfeiffer cells assessed as reduction in H3K27 trimethylation after 3 days by Western blot analysis; format: cell-based
Mus musculus [13] = assay: Apparent volume of distribution during terminal phase in ICR mouse at 1 mg/kg, iv; format: ADME, organism-based; settings: in vivo
Outline: (§3)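 Single intravenous dose: rats 0.5 mg/kg, mice 1.0 mg/kg. Plasma exposure and terminal-phase parameters were calculated from the concentration–time profile. These serve as the iv reference for bioavailability.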

[14] = Half life in rat liver microsomes; format: ADME, microsome
[15] = Cmax in ICR mouse at 10 mg/kg administered via oral gavage; format: ADME, organism-based; set-up: dose 10 mg/kg, route oral; settings: in vivo; outline: as §2
[16] = AUC (0 to t) in ICR mouse at 10 mg/kg administered via oral gavage; format: ADME, organism-based; settings: in vivo; outline: as §2
[17] = Oral bioavailability in ICR mouse at 10 mg/kg administered via gavage; format: ADME, organism-based; settings: in vivo; outline: as §2
[18] = Apparent volume of distribution during terminal phase in ICR mouse at 10 mg/kg administered via oral gavage; format: ADME, organism-based; settings: in vivo, read-out: Vz/F; outline: as §2
[19] = Cmax in Sprague-Dawley rat at 5 mg/kg administered via oral gavage; format: ADME, organism-based; set-up: dose 5 mg/kg, route oral; settings: in vivo; outline: as §2
[20] = Half life in Sprague-Dawley rat at 5 mg/kg administered via oral gavage; format: ADME, organism-based; settings: in vivo; outline: as §2
[21] = Apparent volume of distribution during terminal phase in Sprague-Dawley rat at 5 mg/kg administered via oral gavage; format: ADME, organism-based; settings: in vivo, read-out: Vz/F; outline: as §2
Rattus norvegicus = assay: Apparent volume of distribution during terminal phase in Sprague-Dawley rat at 0.5 mg/kg, iv; format: ADME, organism-based; settings: in vivo; outline: as §3
[22] = AUC (0 to t) in Sprague-Dawley rat at 5 mg/kg administered via oral gavage; format: ADME, organism-based; settings: in vivo; outline: as §2
[23] = Mean residence time (0 to infinity) in Sprague-Dawley rat at 0.5 mg/kg, iv; format: ADME, organism-based; settings: in vivo; outline: as §3
[24] = AUC (0 to t) in ICR mouse at 1 mg/kg, iv; format: ADME, organism-based; settings: in vivo; outline: as §3
Pfeiffer [25] = assay: Antitumor activity against human Pfeiffer cells xenografted in athymic nude mouse assessed as tumor growth inhibition administered po qd for 20 days measured twice per week; format: functional, organism-based
Outline: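 Pfeiffer xenografts were grown to about 150-200 mm³ before dosing. Compound was given orally once daily for 20 days at 10, 30 or 100 mg/kg. A reference EZH2 inhibitor (100 mg/kg) was run alongside. Tumor size reduction was the efficacy read-out.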

[26] = biological target: T1, Histone-lysine N-methyltransferase EZH2; assay: Inhibition of EZH2 in human WSU-DLCL2 cells assessed as reduction in H3K27 trimethylation after 3 days by Western blot analysis; format: cell-based
Target sequence in this assay (Q15910 whole entry): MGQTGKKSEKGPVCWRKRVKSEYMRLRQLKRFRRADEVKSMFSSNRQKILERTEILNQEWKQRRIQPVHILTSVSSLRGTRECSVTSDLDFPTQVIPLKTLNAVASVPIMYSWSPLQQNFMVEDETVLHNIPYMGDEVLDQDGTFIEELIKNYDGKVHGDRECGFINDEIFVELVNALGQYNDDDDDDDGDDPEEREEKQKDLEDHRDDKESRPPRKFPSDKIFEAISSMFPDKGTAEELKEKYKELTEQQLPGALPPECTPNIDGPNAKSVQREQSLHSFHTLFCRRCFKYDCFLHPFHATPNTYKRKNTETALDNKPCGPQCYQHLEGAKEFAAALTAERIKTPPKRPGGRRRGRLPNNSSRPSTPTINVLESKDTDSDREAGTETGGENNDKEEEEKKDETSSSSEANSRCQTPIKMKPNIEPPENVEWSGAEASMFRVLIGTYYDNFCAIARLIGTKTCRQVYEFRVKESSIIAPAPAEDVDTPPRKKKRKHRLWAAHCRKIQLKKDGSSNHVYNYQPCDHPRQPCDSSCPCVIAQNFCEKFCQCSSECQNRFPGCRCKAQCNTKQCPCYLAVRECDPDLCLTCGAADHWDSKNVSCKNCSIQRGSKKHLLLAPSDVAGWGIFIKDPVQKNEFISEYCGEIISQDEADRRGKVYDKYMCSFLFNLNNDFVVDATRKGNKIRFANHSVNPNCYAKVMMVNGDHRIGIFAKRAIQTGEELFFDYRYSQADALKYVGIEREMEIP

[27] = Mean residence time (0 to infinity) in ICR mouse at 1 mg/kg, iv; format: ADME, organism-based; settings: in vivo; outline: as §3
[28] = Protein binding in human plasma; format: ADME, cell-free; settings: read-out: PPB (converted)
[29] = Apparent clearance during terminal phase in Sprague-Dawley rat at 5 mg/kg administered via oral gavage; format: ADME, organism-based; settings: in vivo, read-out: CLz/F; outline: as §2
Pfeiffer [30] = assay: Antitumor activity against human Pfeiffer cells xenografted in athymic nude mouse assessed as tumor growth inhibition at 30 mg/kg, po qd administered for 20 days measured twice per week; format: functional; settings: 480 h, read-out: TGI; outline: as §1
[31] = Half life in ICR mouse at 10 mg/kg administered via oral gavage; format: ADME, organism-based; settings: in vivo; outline: as §2
[32] = Half life in human liver microsomes; format: ADME, microsome
[33] = Mean residence time (0 to infinity) in Sprague-Dawley rat at 5 mg/kg administered via oral gavage; format: ADME, organism-based; settings: in vivo; outline: as §2
[34] = AUC (0 to t) in Sprague-Dawley rat at 0.5 mg/kg, iv; format: ADME, organism-based; settings: in vivo; outline: as §3

Compound: CCN(c1cc2sccc2c(C(=O)NCc2c(C)cc(C)[nH]c2=O)c1C)C1CCOCC1
- IC50 (Pfeiffer [1]): 1830 nM
- IC50 (EZH2 (Homo sapiens)): 6 nM

Compound: CCN(c1cc2oc(C3CC3)cc2c(C(=O)NCc2c(OC)cc(C)[nH]c2=O)c1C)C1CCOCC1
- IC50 (Pfeiffer [1]): 11 nM
- IC50 (EZH2 (Homo sapiens)): 0.5 nM

Compound: CCc1c(N(CC)C2CCOCC2)cc2oc(CN3CCOCC3)cc2c1C(=O)NCc1c(C)cc(C)[nH]c1=O
- Stability [2]: Stable
- IC50 (Pfeiffer [1]): 14 nM
- IC50 (EZH2 (Homo sapiens)): 4.6 nM
- Stability [3]: Stable

Compound: CCN(c1cc2oc(C(F)(F)F)cc2c(C(=O)NCc2c(OC)cc(C)[nH]c2=O)c1C)C1CCOCC1
- IC50 (Pfeiffer [1]): 17 nM
- IC50 (EZH2 (Homo sapiens)): 2.7 nM

Compound: CCN(c1cc2oc(C#N)cc2c(C(=O)NCc2c(OC)cc(C)[nH]c2=O)c1C)C1CCOCC1
- IC50 (Pfeiffer [1]): 17 nM
- IC50 (EZH2 (Homo sapiens)): 0.8 nM

Compound: CCN(c1cc2oc(Cl)cc2c(C(=O)NCc2c(OC)cc(C)[nH]c2=O)c1C)C1CCOCC1
- IC50 (Pfeiffer [1]): 21 nM
- IC50 (EZH2 (Homo sapiens)): 0.4 nM

Compound: CCc1c(N(CC)C2CCOCC2)cc2oc(CN3CCCCC3)cc2c1C(=O)NCc1c(OC)cc(C)[nH]c1=O
- Stability [2]: Stable
- IC50 (Pfeiffer [1]): 2 nM
- IC50 (EZH2 (Homo sapiens)): 6.4 nM
- Stability [3]: Stable

Compound: CCN(c1cc2occc2c(C(=O)NCc2ccc(C)[nH]c2=O)c1Cl)C1CCOCC1
- IC50 (Pfeiffer [1]): 150 nM
- IC50 (EZH2 (Homo sapiens)): 6.5 nM

Compound: CCN(c1cc2oc(F)cc2c(C(=O)NCc2c(OC)cc(C)[nH]c2=O)c1C)C1CCOCC1
- IC50 (Pfeiffer [1]): 160 nM
- IC50 (EZH2 (Homo sapiens)): 4.1 nM

Compound: CCN(c1cc2occc2c(C(=O)NCc2c(OC)cc(C)[nH]c2=O)c1C)C1CCOCC1
- IC50 (Pfeiffer [1]): 20 nM
- IC50 (EZH2 (Homo sapiens)): 4 nM

Compound: CCN(c1cc(-c2ccc(CN3CCOCC3)cc2)cc(C(=O)NCc2c(C)cc(C)[nH]c2=O)c1C)C1CCOCC1 [TAZEMETOSTAT]
- TGI (Pfeiffer [4]): Active
- Activity (Mus musculus [5]): Non-Toxic
- IC50 (Pfeiffer [1]): 38 nM

Compound: CCN(c1cc2occc2c(C(=O)NCc2c(OC)cc(C)[nH]c2=O)c1C(F)(F)F)C1CCOCC1
- IC50 (EZH2 (Homo sapiens)): 2000 nM

Compound: CCN(c1cc(C(=O)NCc2c(OC)cc(C)[nH]c2=O)c2ccoc2c1)C1CCOCC1
- IC50 (Pfeiffer [1]): > 5000 nM
- IC50 (EZH2 (Homo sapiens)): 331 nM

Compound: CCN(c1cc2occc2c(C(=O)NCc2c(C(F)(F)F)cc(C)[nH]c2=O)c1C)C1CCOCC1
- IC50 (Pfeiffer [1]): 3300 nM
- IC50 (EZH2 (Homo sapiens)): 4.6 nM

Compound: CCc1c(N(CC)C2CCOCC2)cc2oc(CN3CCN(C)CC3)cc2c1C(=O)NCc1c(OC)cc(C)[nH]c1=O
- Stability [2]: Stable
- IC50 (Pfeiffer [1]): 8 nM
- IC50 (EZH2 (Homo sapiens)): 0.1 nM
- Stability [3]: Stable

Compound: CCN(c1cc2oc(C)cc2c(C(=O)NCc2c(C)cc(C)[nH]c2=O)c1C)C1CCOCC1
- IC50 (Pfeiffer [1]): 21 nM
- IC50 (EZH2 (Homo sapiens)): 3.8 nM

Compound: CCc1c(N(CC)C2CCOCC2)cc2occc2c1C(=O)NCc1c(OC)cc(C)[nH]c1=O
- IC50 (Pfeiffer [1]): 15 nM
- IC50 (EZH2 (Homo sapiens)): 3.3 nM

Compound: CCN(c1cc2occc2c(C(=O)NCc2c(C)cc(C)[nH]c2=O)c1C)C1CCOCC1
- IC50 (Pfeiffer [1]): 240 nM
- IC50 (EZH2 (Homo sapiens)): 4 nM

Compound: CCc1cc(C)[nH]c(=O)c1CNC(=O)c1c(C)c(N(CC)C2CCOCC2)cc2occc12
- IC50 (Pfeiffer [1]): 220 nM
- IC50 (EZH2 (Homo sapiens)): 0.6 nM

Compound: CCc1c(N(CC)C2CCOCC2)cc2oc(C3CCN(C(C)C)CC3)cc2c1C(=O)NCc1c(C)cc(C)[nH]c1=O
- CL/F [6]: 12.1 L/h/kg
- MRT inf [7]: 2.7 h
- bioavailability [8]: 9%
- fraction unbound [9]: 0.073
- inhibition in vivo at 10 mg/kg (Pfeiffer [10]): 28%
- fraction unbound [11]: 0.06
- IC50 [12]: 8 nM
- inhibition [12]: Dose-dependent effect
- Vz/F (Mus musculus [13]): 3.679 L/kg
- half-life [14]: > 0.5 h
- Cmax [15]: 0.257 µg/mL
- AUC(0-t) [16]: 0.774 µg·h/mL
- bioavailability [17]: 16%
- inhibition in vivo at 100 mg/kg (Pfeiffer [4]; 480 h, read-out: TGI): 97%
- Vd/F [18]: 21.9 L/kg
- Cmax [19]: 0.093 µg/mL
- half-life [20]: 1 h
- Vd/F [21]: 24.1 L/kg
- Vz/F (Rattus norvegicus): 2.556 L/kg
- AUC(0-t) [22]: 0.239 µg·h/mL
- MRT inf [23]: 1 h
- AUC(0-t) [24]: 0.483 µg·h/mL
- TGI (Pfeiffer [25]): Dose-dependent effect
- Activity (Mus musculus [5]): Non-Toxic
- IC50 [26]: 55 nM
- MRT inf [27]: 1.3 h
- fraction unbound [28]: 0.061
- CL/F [29]: 17.2 L/h/kg
- inhibition in vivo at 30 mg/kg (Pfeiffer [30]): 83%
- half-life [31]: 1.3 h
- IC50 (Pfeiffer [1]): 6 nM
- half-life [32]: > 0.5 h
- MRT inf [33]: 3 h
- AUC(0-t) [34]: 0.325 µg·h/mL

Compound: CCc1c(N(CC)C2CCOCC2)cc2oc(C3CCN(C)CC3)cc2c1C(=O)NCc1c(C)cc(C)[nH]c1=O
- half-life [14]: > 1 h
- AUC(0-t) [16]: 0.439 µg·h/mL
- IC50 (Pfeiffer [1]): 7 nM
- half-life [32]: > 1 h
- IC50 (EZH2 (Homo sapiens)): 6.1 nM

Compound: CCc1c(N(CC)C2CCOCC2)cc2oc(CN3CCOCC3)cc2c1C(=O)NCc1c(OC)cc(C)[nH]c1=O
- Stability [2]: Stable
- IC50 (Pfeiffer [1]): 3 nM
- IC50 (EZH2 (Homo sapiens)): 7.8 nM
- Stability [3]: Stable

Compound: CCN(c1cc2occ(C)c2c(C(=O)NCc2c(OC)cc(C)[nH]c2=O)c1C)C1CCOCC1
- IC50 (Pfeiffer [1]): 1300 nM
- IC50 (EZH2 (Homo sapiens)): 5.9 nM

Compound: CCN(c1cc2oc(C)cc2c(C(=O)NCc2c(OC)cc(C)[nH]c2=O)c1C)C1CCOCC1
- IC50 (Pfeiffer [1]): 14 nM
- IC50 (EZH2 (Homo sapiens)): 2.9 nM
